Measurements from different studies.
Compare with care: the assays were run in different laboratories.
Target: Interleukin-1 receptor-associated kinase 1 (IRAK1, Homo sapiens, UniProt P51617)

| Structure (SMILES) | effect on | action | method | concentration | quantity | value |
| --- | --- | --- | --- | --- | --- | --- |
| CNC(=O)Nc1ccc2c(c1)[C@@]1(CC2)OC(=O)N(CC(=O)N(Cc2ccc(F)cc2)[C@@H](C)C(F)(F)F)C1=O | cell-free assay | – | competition with immobilised ligand | 1 µM | remaining binding | 88% |
| O=C1Nc2ccc(Cl)cc2C1=Cc1cc(Cl)c(O)c(Cl)c1 | cell-free assay | – | – | 0.5 µM | remaining signal | 95.4% |
| CCN(CC)CCNC(=O)c1c(C)[nH]c(/C=C2\C(=O)Nc3ccc(F)cc32)c1C | enzyme activity | inhibitor | – | 10 µM | inhibition | 86% |
| CC(C)(O)[C@H]1CC[C@H](Nc2ccc3ncc(-c4cccc(C(F)(F)F)c4)n3n2)CC1 | enzyme activity | inhibitor | – | 1 µM | remaining activity | 87.1% |
| CCCS(=O)(=O)Nc1ccc(F)c(C(=O)c2c[nH]c3ncc(-c4ccc(Cl)cc4)cc23)c1F | enzyme activity | inhibitor | – | 1 µM | inhibition | < 10% |
| Cc1ccc(Nc2nccc(N(C)c3ccc4c(C)n(C)nc4c3)n2)cc1S(N)(=O)=O | enzyme activity | inhibitor | – | 10 µM | inhibition | 25% |
| COc1cc2nccc(Oc3ccc(NC(=O)c4c5n(n(-c6ccc(F)cc6)c4=O)CCCC5)cc3)c2cc1OC | enzyme activity | inhibitor | – | 0.1 µM | inhibition | -7% |
| COc1cc(/C=C/C(=O)CC(=O)/C=C/c2ccc(O)c(OC)c2)ccc1O | enzyme activity | inhibitor | – | 1 µM | activity vs control | 97% |
| CNC(=O)c1cc(Oc2ccc(NC(=O)Nc3ccc(Cl)c(C(F)(F)F)c3)cc2)ccn1 | enzyme activity | inhibitor | – | 10 µM | inhibition | 60% |
| CCCOc1ccc([C@@H]2[C@@H](C(=O)O)[C@H](c3ccc4c(c3)OCO4)CN2CC(=O)Nc2c(CC)cccc2CC)cc1 | cell-free assay | – | competition with immobilised ligand | 1 µM | remaining binding | 96% |
| O=C1NC(=O)c2cc(Nc3ccc(F)cc3)c(Nc3ccc(F)cc3)cc21 | cell-free assay | – | – | 0.5 µM | remaining signal | 88.5% |
| O=C(Nc1cnn(-c2csc(C(=O)NC3COC3)c2)c1)Nc1c(F)cccc1Cl | enzyme activity | inhibitor | – | 5 µM | remaining activity | 107% |
| COc1cc(Nc2cnc(C#N)c(O[C@H](C)CN(C)C)n2)ncc1-c1cnn(C)c1 | enzyme activity | inhibitor | radiometric | 10 µM | remaining activity | 9% |
| Nc1ncnc2occ(-c3ccc(NC(=O)Nc4cc(C(F)(F)F)ccc4F)cc3)c12 | cell-free assay | inhibitor | – | 20 µM | remaining signal | 0.85% |
| O=C(NC[C@@H]1[C@H]2CN(C(=O)OCc3cc(C(F)(F)F)cc(C(F)(F)F)c3)C[C@@H]12)c1ccc2[nH]nnc2c1 | cell-free assay | – | competition with immobilised ligand | 1 µM | remaining binding | 98% |
| COc1cc(-c2cc(-c3ccc(N4CCNCC4)cc3)cnc2C)cc(OC)c1OC | enzyme activity | inhibitor | – | 0.1 µM | inhibition | 2% |
| C=CC(=O)Nc1cc(Nc2nccc(Nc3cc(Cl)c(F)cc3C(C)(C)O)n2)c(OC)cc1N1CC[C@@H](N(C)C)C1 | enzyme activity | inhibitor | – | 1 µM | inhibition | 11% |
| COCCOc1nc(-c2ccc(Cl)nc2)nc2c1CN(C(=O)c1ncn3ccccc13)CC2 | cell-free assay | – | competition with immobilised ligand | 0.1 µM | remaining binding | 100% |
| FC(F)(F)Oc1cccc(-c2cnc3ccc(-c4ccncc4)nn23)c1 | enzyme activity | inhibitor | radiometric | 5 µM | activity vs control | 24% |
| CCOC(=O)c1cc2cc(-c3cc(C(=O)NCc4ccc(C(=O)O)cc4)nn3C)ccc2[nH]1 | cell-free assay | – | competition with immobilised ligand | 0.1 µM | remaining binding | 85% |
| Cc1sc(C(=O)NC2COC2)cc1-n1cc(NC(=O)Nc2c(F)cccc2Cl)cn1 | enzyme activity | inhibitor | – | 10 µM | remaining activity | 79.9% |
| Cc1cnc(NC2CCOCC2)nc1-n1cnc(C(=O)NC(CN)c2cc(F)cc(Cl)c2)c1 (centres unmarked) | enzyme activity | inhibitor | radiometric | 1 µM | remaining activity | 101% |
| CCN(CC)c1ccc(C2=NNC(=O)CC2C)cc1[N+](=O)[O-] (centres unmarked) | enzyme activity | inhibitor | – | 10 µM | remaining activity | 89% |
| NS(=O)(=O)c1cc(NC(=O)C2(c3ccccc3Cl)CC2)ccc1Oc1cccc(Cl)c1 | cell-free assay | – | competition with immobilised ligand | 1 µM | remaining binding | 79% |
| CC(C)(C)c1nc(-c2cccc(NS(=O)(=O)c3c(F)cccc3F)c2F)c(-c2ccnc(N)n2)s1 | enzyme activity | inhibitor | radiometric | 1 µM | remaining activity | 84% |
| Cc1nc(Cc2cccc(C(F)(F)F)c2)sc1-c1ccc(C(N)=O)nc1 | cell-free assay | – | competition with immobilised ligand | 1 µM | remaining binding | 100% |
| c1ccc(CNc2nc(N3CCOc4ccccc43)nc3c2CCCC3)cc1 | target engagement in cells | inhibitor | chemoproteomics | 20 mM | inhibition | -2.4% |
| CS(=O)(=O)c1cc(C2(NC(=O)c3cncc4c3cnn4-c3ccc(F)cc3)CC2)ccn1 | cell-free assay | – | competition with immobilised ligand | 1 µM | remaining binding | 87% |
| CN(C)C1CCN(CC#Cc2nn(C3CCCC3)c3nc(NCc4ccccc4)ncc23)C1 (centres unmarked) | enzyme activity | inhibitor | FRET | 0.1 µM | inhibition | 6% |
